According to ChEMBL document CHEMBL1148216, “New nardosinanes and 19-oxygenated ergosterols from the soft coral Nephthea armata collected in Taiwan” (J Nat Prod, 2004):

How the values were obtained:
Assay type in all cases: functional, cell-based
HT-29 = assay: Cytotoxicity against human HT29 cells
Procedure, shortened: (§1)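 Cytotoxicity was run by a previously described procedure, with mithramycin as the positive control, and IC50 values were derived. P-388 cells were a gift from an academic laboratory, and the A549 and HT-29 cells were obtained from a culture collection.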

A549 = assay: Cytotoxicity against human A549 cells; procedure, shortened: as §1
P388 = assay: Cytotoxicity against mouse P388 cells; procedure, shortened: as §1

Structure (SMILES)	IC50 (HT-29)	IC50 (A549)	IC50 (P388)
C[C@@H]1C(=O)O[C@@H]2CCC3=C[C@@H](O)C[C@H](C)[C@@]3(C)[C@@H]12 [ARMATIN B]	> 50 µM	> 50 µM	> 50 µM
C[C@H]1[C@H]2[C@@H](CCC3=C[C@@H](O)C[C@H](C)[C@]32C)O[C@@H]1O [ARMATIN A]	> 50 µM	> 50 µM	> 50 µM
CO[C@H]1O[C@@H]2CCC3=C[C@@H](O)C[C@H](C)[C@@]3(C)[C@H]2[C@@H]1C [ARMATIN C]	> 50 µM	> 50 µM	> 50 µM
CO[C@@H]1O[C@H]2CCC3=CC(=O)C[C@H](C)[C@@]3(C)[C@H]2[C@@H]1C [ARMATIN E]	> 50 µM	> 50 µM	> 50 µM
C=C(CC[C@@H](C)[C@H]1CC[C@H]2[C@@H]3C[C@@H](O)[C@@]4(O)C[C@@H](O)CC[C@]4(COC(C)=O)[C@H]3CC[C@]12C)C(C)C [ARMATINOL B]	3.1 µM	–	3.2 µM
C=C(CC[C@@H](C)[C@H]1CC[C@H]2[C@@H]3C[C@H]4O[C@]45C[C@@H](O)CC[C@]5(COC(C)=O)[C@H]3CC[C@]12C)C(C)C [ARMATINOL A]	6.5 µM	7.6 µM	6.1 µM
C[C@@H]1C(=O)O[C@H]2CCC3=CC(=O)C[C@H](C)[C@@]3(C)[C@H]21	> 50 µM	> 50 µM	> 50 µM
CO[C@@H]1O[C@H]2CCC3=C[C@@H](O)C[C@H](C)[C@@]3(C)[C@H]2[C@@H]1C [ARMATIN D]	> 50 µM	> 50 µM	> 50 µM
CO[C@H](C(=O)[C@@H](O)[C@@H](C)O)[C@@H]1Cc2cc3cc(O[C@H]4C[C@@H](O[C@@H]5C[C@@H](O)[C@H](O)[C@@H](C)O5)[C@H](O)[C@@H](C)O4)c(C)c(O)c3c(O)c2C(=O)[C@H]1O[C@H]1C[C@@H](O[C@@H]2C[C@@H](O)[C@@H](O[C@@H]3C[C@](C)(O)[C@H](O)[C@@H](C)O3)[C@@H](C)O2)[C@H](O)[C@@H](C)O1 [PLICAMYCIN]	0.3 µM	0.2 µM	0.1 µM
